Source: PubChem
This is a sample that favours compounds with a hit; in the whole collection about 3% have one here.
CHRM4 agonist: CHRM4 agonism in calcium assay. 0.14% of 360,000 active. CHO-K1 hM4/Gqi5, Fluo-8 calcium fluorescence; vehicle 0%, full acetylcholine response 100%. activation, % at 3 µM. P08173. AID 624127;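 active means activation above the run mean over all test wells plus 3 SD, cut at about 32% in these data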;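 further: peak over basal fluorescence ratio per well then scaled between controls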
M4 antag: blocks acetylcholine activation of human M4 receptor; P08173; CHO-hM4 cells, ACh EC80, Fluo-8 calcium fluorescence; inhibition, % at 3 µM; 0.73% of 360,000 active; AID 624125;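 active means inhibition above its plate's cutoff, the mean inhibition of sample wells plus 3 SD, cut at about 27% in these data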
TAAR1 ag: human TAAR1 agonism; Q96RJ0; CHO RD-HGA16 TAAR1, Fluo-8 calcium fluorescence; vehicle wells 0%, saturating PEA agonist 100%; activation, % at 3 µM; 0.99% of 360,000 active;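 active means activation above the mean activation of all test compounds in the run plus 3 SD, cut at about 38% in these data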
Target sequence (Q96RJ0 whole entry, looked up): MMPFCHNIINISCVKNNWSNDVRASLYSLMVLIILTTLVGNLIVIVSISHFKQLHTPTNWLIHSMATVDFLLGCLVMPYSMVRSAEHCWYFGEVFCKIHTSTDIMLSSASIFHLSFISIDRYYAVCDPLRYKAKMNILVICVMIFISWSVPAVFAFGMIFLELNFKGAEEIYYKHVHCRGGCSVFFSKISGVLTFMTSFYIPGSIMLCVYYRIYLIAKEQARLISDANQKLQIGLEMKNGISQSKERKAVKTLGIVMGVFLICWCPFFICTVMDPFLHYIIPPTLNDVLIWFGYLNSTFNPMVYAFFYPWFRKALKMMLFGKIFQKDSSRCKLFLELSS
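Assay system – CHO-derived RD-HGA16 cells with stable Gα16 and human TAAR1 · Compound dosing – one-point dosing at 3 µM (nominal) · Incubation – 17-24 h seeding, 75 min 37 °C dye, 30 min RT · Measured by – kinetic Fluo-8 calcium fluorescence · Control set – DMSO vehicle as 0%, PEA at EC100 as 100% · Repeats – single well for each compound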
TAAR1 antagonist: human TAAR1 antagonism | AID 624466 | Q96RJ0 | inhibition, % at 3 µM | CHO RD-HGA16 TAAR1, Fluo-8 calcium fluorescence, antagonist | 1.5% of 360,000 active;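 active means inhibition above a per-plate cutoff, the mean inhibition of test compounds on that plate plus 3 SD, cut at about 49% in these data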
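test system = CHO RD-HGA16 cells bearing hTAAR1 | replication = singlicate | controls = DMSO-only wells and EC80 β-PEA-stimulated wells | reagent = EC80 β-phenethylamine stimulus | read-out basis = percent inhibition of PEA-evoked calcium signal, max/basal emission ratio | schedule = seeding 17-24 h prior, 75-min 37 °C, 30-min RT dye loading | signal = kinetic Fluo-8 calcium fluorescence measurement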
CHRM4 PAM: potentiates acetylcholine response at human M4 receptor | P08173 | 0.4% of 360,000 active | CHO-K1 hM4/Gqi5, Fluo-8 calcium fluorescence, ACh EC20; 0% = ACh EC20, 100% = maximal ACh | activation, % at 3 µM;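 active means activation above its plate's cutoff, the mean activation of sample wells plus 3 SD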
TAAR1 nonsel count: nonselective antagonist in TAAR1 antagonist counter-screen. shares compounds with TAAR1 antagonist. counterscreen cell line, calcium fluorescence, antagonist mode. inhibition, % at 3 µM. 77% of 2,400 active. AID 651780; in the data active means inhibition above about 22%;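 further: CHO-Ga16 host cells stimulated with ATP at an EC80 level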
TAAR1 ant conf: confirmation of human TAAR1 antagonists | shares compounds with TAAR1 antagonist | TAAR1-expressing cells, fluorescence antagonist read-out | inhibition, % at 3 µM | 40% of 2,400 active | AID 651785; in the data active means inhibition above about 49%;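 further: CHO-Ga16 host cells challenged with agonist PEA near its EC80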
Ga16 ag counter: nonselective Ga16 agonist in TAAR1 antagonist counter-screen | shares compounds with TAAR1 antagonist | Ga16-expressing cells, calcium fluorescence, agonist counterscreen | activation, % at 3 µM | 18% of 2,400 active | AID 651953; in the data active means activation above about 12%
TAAR1 ag counter: TAAR1 agonism, antagonist counter-screen. shares compounds with TAAR1 antagonist. hTAAR1 cell line, fluorescence activation, agonist mode. activation, % at 3 µM. 2% of 2,400 active. AID 651955; in the data active means activation above about 37%;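 further: CHO cells stably expressing TAAR1 with calcium dye readout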
Numbers stand for hits; – = inactive; · = no result given.

SMILES	CHRM4 agonist	M4 antag	TAAR1 ag	TAAR1 antagonist	CHRM4 PAM	TAAR1 nonsel count	TAAR1 ant conf	Ga16 ag counter	TAAR1 ag counter
CCc1ccc(NC(=O)c2cnc(N3CCN(c4ccccn4)CC3)c3ccccc23)cc1	–	–	–	68	–	37	55	12	–
O=C(NC1CCCCC1)OC1CC2CC1[C@H]1CCCCN1C2=O (stereo partly specified)	–	–	–	–	–	·	·	·	·
O=C1c2cccc3c2C2(O)c4c1cccc4C(=O)c1cccc(c12)C3=O	–	–	–	71	–	33	51	–	–
OC(CNCc1ccccc1)COCc1ccc(Cl)cc1 (stereo unspecified)	–	–	–	–	–	·	·	·	·
COC(=O)C(c1ccccc1)C(CC(=O)c1ccccc1)c1ccccc1 (stereo unspecified)	–	–	–	75.9	–	–	–	–	–
COC(=O)C1=C(C)N(C)C(=NCC2CC2)NC1c1cccc(F)c1 (stereo unspecified)	·	·	–	–	·	·	·	·	·
COc1cc(NC(=O)c2ccccc2OCc2ccccc2)cc(OC)c1OC	–	–	–	61	–	–	–	–	–
CC(C)C(=O)N1CCCC1(C)C(=O)Nc1ccccc1 (stereo unspecified)	–	–	·	·	–	·	·	·	·
COc1cc(C)ccc1OCc1cc(C(=O)N2C[C@H]3CC[C@H]2C3)no1	–	–	–	102.4	–	–	–	–	–
COc1cc(C(=O)Nc2nc(-c3cccs3)cs2)cc(OC)c1OC	–	–	–	83	–	45	62	16	–
COc1cccc(CNC(=O)[C@H]2CCCN2C(=O)[C@H]2CCCN2C(=O)OC(C)(C)C)c1	·	·	–	–	·	·	·	·	·
CC1=NC2=CC=CC3=NC(C(Cl)(Cl)Cl)=NC(=N1)N23	·	·	–	–	·	·	·	·	·
COc1cccc(/C=C2\SC(=S)N(CCCC(=O)N3CCCCC3CCO)C2=O)c1 (stereo unspecified)	–	–	–	55	–	29	–	12	–
COCCCNC(=O)C1CCC(CNS(=O)(=O)c2ccc3c(c2)N(C(C)=O)CCO3)CC1 (stereo unspecified)	–	–	–	–	–	·	·	·	·
CC(=O)N1CCN(c2ccc(N3CCN(Cc4ccccc4)[C@H](C)C3)c(C)c2)[C@@H](C)C1	·	·	–	–	·	·	·	·	·
COc1ccc2nc(-c3ccc(CN4CCC(c5nc6ccccc6[nH]5)CC4)cc3)c(-c3ccccc3)nc2c1	·	·	–	75.8	·	34.2	–	–	–
O=C(Nc1cccc(S(=O)(=O)NC2=NCCCCC2)c1)c1cc(-c2ccco2)nc2ccccc12	–	–	–	51	–	30	–	–	–
Clc1ccc(CN2CCC(c3nc4ccc(Cl)cc4[nH]3)CC2)cc1	–	–	–	–	–	·	·	·	·
C[C@H]1CN([C@@H](C)CO)C(=O)c2cc(C#Cc3ccccn3)cnc2O[C@@H]1CN(C)Cc1ccccc1	–	–	–	–	–	·	·	·	·
O=C(c1cc(-c2ccccc2Cl)nc2ccc(Br)cc12)N1CCN(c2ccccn2)CC1	–	–	–	59.1	–	30.3	–	–	–
CNC(=O)c1cccc(NC(=O)c2ccccc2OCc2ccccc2)c1	–	–	–	54	–	–	–	–	–
O=C(Nc1cccc(NC(=O)c2sc3ccccc3c2Cl)c1)c1ccco1	–	–	–	54.7	–	–	–	–	–
COc1ccc(C(=O)Cn2nnc(-c3ccccc3NC(=O)c3ccco3)n2)cc1	–	–	–	55	–	–	–	–	–
C[C@H]1CN([C@@H](C)CO)C(=O)CCCn2cc(nn2)CO[C@@H]1CN(C)C(=O)Nc1ccc(-c2cccs2)cc1	–	–	–	–	–	·	·	·	·
CCNC(=O)C1(C)CCCN1Cc1c(F)cccc1F (stereo unspecified)	–	–	–	–	–	·	·	·	·
SMILES	CHRM4 agonist	M4 antag	TAAR1 ag	TAAR1 antagonist	CHRM4 PAM	TAAR1 nonsel count	TAAR1 ant conf	Ga16 ag counter	TAAR1 ag counter
CCc1nc2c(OCC(=O)c3ccc(Cl)cc3Cl)cccn2c1N(C)C(=O)c1cccs1	–	–	–	–	–	·	·	·	·
CCN(CC)C(=O)c1cccc(-c2csc(C(C)(O)c3cccc(OC)c3)n2)c1 (stereo unspecified)	–	–	–	78.3	–	46.5	59.1	14.7	–
O=C(Nc1cccc(-c2nc3ncccc3o2)c1)c1cc2ccccc2o1	–	–	–	60.8	–	28.3	49.1	–	–
N#C/C(=C\c1ccc([N+](=O)[O-])o1)c1nc2ccccc2[nH]1	·	·	–	66.5	·	49.1	61.2	19.9	–
COc1ccc(C2CC(=O)C(c3cccc(C)c3)=CN2Cc2ccccc2)cc1 (stereo unspecified)	·	·	–	66	·	22	–	–	–
COc1ccc(OC)c(/C=C2\SC(=S)N(NS(=O)(=O)c3ccc(C)cc3)C2=O)c1	–	–	–	–	–	·	·	·	·
Cc1ccc(C(=O)Nc2ccc3cn[nH]c3c2)cc1S(=O)(=O)N1CCOCC1	–	–	–	62	–	31	–	–	–
Cn1c(=O)c(C(=O)NNC(=O)c2ccc(Br)cc2)c(O)c2ccccc21	–	–	–	–	–	·	·	·	·
O=C1CCC(C(=O)Nc2ccc(Cl)cc2)N1 (stereo unspecified)	–	–	–	–	–	·	·	·	·
C=CC[C@@H](CC(=O)NCCO)C(=O)NC[C@H](OC(=O)[C@@H](CC=C)Cc1ccc(F)cc1)c1ccccc1	–	–	–	78	–	32	63	13	–
CC(=O)c1cccc(NC(=O)c2cc(-c3ccco3)nc3ccccc23)c1	–	–	–	63	–	31	50	–	–
Cc1cccc(NC(=O)C2CCN(S(=O)(=O)c3c(C)c(C)cc(C)c3C)CC2)n1	–	–	–	78.0	–	23.6	50.3	–	–
CC(C)c1cccc(-c2ccc3c(c2)S(=O)(=O)c2cccc(C(=O)NCc4ccccc4Cl)c2C3=O)c1	–	–	·	·	–	·	·	·	·
Cc1ccc(C(O)c2ncc(-c3ccc(F)cc3)[nH]2)cc1F (stereo unspecified)	–	–	–	–	–	·	·	·	·
Cc1ccc(S(=O)(=O)NCc2ccc3c(c2)OCO3)cc1	·	·	–	–	·	·	·	·	·
Cc1ccc(NC(=O)c2ccc(Cl)c(S(=O)(=O)Nc3c(C)n(C)n(-c4ccccc4)c3=O)c2)cc1Cl	–	–	–	–	–	·	·	·	·
